According to ChEMBL document CHEMBL5674874, “BRD4 facilitates DNA damage response and represses CBX5/Heterochromatin protein 1 (HP1)” (Oncotarget, 2017):
The source made the active and inactive calls. The rule behind the calls is not given here.

Assays:
IGROV-1 = assay: Induction of DNA damage response in human IGROV-1 cells assessed as CHK1 Ser345 phosphorylation at 2.5 uM in presence of 2.5 nM CHK1 inhibitor LY2606368 after 24 hrs by Western blot analysis; assay type: functional, cell-based
Method in brief: (§1)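 Cells were exposed to JQ1 (2.5 μM) and/or LY2606368 (2.5 nM) for 24hr. Sub-confluent cells were lysed in 1% NP40 buffer with protease and phosphatase inhibitors, and protein was measured by BCA. Total lysates were blotted for phospho-CHK1 (Ser345) and CHK1 with GAPDH as loading control, using HRP chemiluminescence detection. Blots were repeated three times.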

SK-OV-3 [1] = assay: Cytotoxicity against human SK-OV-3 cells assessed as reduction in cell viability after 3 days by XTT assay; assay type: functional, cell-based; conditions: SK-OV-3, 72 h
Method in brief: (§2)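 Ovarian cancer lines in RPMI with 10% heat-inactivated FBS were seeded at 2,000-4000 cells/well in triplicate. Drug from DMSO stock was added 24hr later, and XTT was read 3 days after drug addition. Proliferation is relative to negative control, and IC50 was calculated from the individual XTT data points.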

OVCAR-5 [2] = assay: Cytotoxicity against human OVCAR-5 cells assessed as reduction in cell viability after 3 days by XTT assay; assay type: functional, cell-based; conditions: OVCAR-5, 72 h; method in brief: as §2
[3] = molecular target: Bromodomain-containing protein 4 (Homo sapiens) (UniProt O60885); conditions: OVCAR-8, dose 500.0 nM, time 24.0 hrs
OVCAR-3 [4] = assay: Cytotoxicity against human OVCAR-3 cells assessed as reduction in cell viability after 3 days by XTT assay; assay type: functional, cell-based; conditions: OVCAR-3, 72 h; method in brief: as §2
A2780 [5] = assay: Cytotoxicity against human A2780 cells assessed as reduction in cell viability after 3 days by XTT assay; assay type: functional, cell-based; conditions: A2780, 72 h; method in brief: as §2
SK-OV-3 [6] = assay: Induction of DNA damage response in human SK-OV-3 cells assessed as CHK1 Ser345 phosphorylation at 2.5 uM in presence of 2.5 nM CHK1 inhibitor LY2606368 after 24 hrs by Western blot analysis; assay type: functional, cell-based; method in brief: as §1
A2780 [7] = assay: Induction of DNA damage response in human A2780 cells assessed as CHK1 Ser345 phosphorylation at 2.5 uM in presence of 2.5 nM CHK1 inhibitor LY2606368 after 24 hrs by Western blot analysis; assay type: functional, cell-based; method in brief: as §1
OVCAR-8 [8] = assay: Effect on gamma-H2AX expression in human OVCAR-8 cells at 2.5 uM for 20 hrs by immunofluorescent staining; assay type: functional, cell-based
Method in brief: (§3)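 Cells were serum-starved for 16hr, then given JQ1 2.5 μM and/or LY2606368 10 nM for 20hr. They were fixed in 4% paraformaldehyde, permeabilized with 0.25% Triton X-100, and blocked in 10% goat serum. γ-H2AX (Ser139/Tyr142) antibody at 1:200 was applied for 2hr, then an Alexa Fluor secondary for 1hr at 4°C. Signal was read by flow cytometry.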

OVCAR-8 [9] = assay: Cytotoxicity against human OVCAR-8 cells assessed as reduction in cell viability after 3 days by XTT assay; assay type: functional, cell-based; conditions: OVCAR-8, 72 h; method in brief: as §2
OVCAR-5 [10] = assay: Induction of DNA damage response in human OVCAR-5 cells assessed as CHK1 Ser345 phosphorylation at 2.5 uM in presence of 2.5 nM CHK1 inhibitor LY2606368 after 24 hrs by Western blot analysis; assay type: functional, cell-based; method in brief: as §1
OVCAR-3 [11] = assay: Induction of DNA damage response in human OVCAR-3 cells assessed as CHK1 Ser345 phosphorylation at 2.5 uM in presence of 2.5 nM CHK1 inhibitor LY2606368 after 24 hrs by Western blot analysis; assay type: functional, cell-based; method in brief: as §1
OVCAR-8 [12] = assay: Induction of DNA damage response in human OVCAR-8 cells assessed as CHK1 Ser345 phosphorylation at 2.5 uM in presence of 2.5 nM CHK1 inhibitor LY2606368 after 24 hrs by Western blot analysis; assay type: functional, cell-based; method in brief: as §1
[13] = molecular target: Bromodomain-containing protein 4 (Homo sapiens) (UniProt O60885); conditions: OVCAR-8, dose 500.0 nM, time 24.0 hrs; remark: listed apart in the source
OVCAR-8 [14] = assay: Induction of cell cycle arrest in human OVCAR-8 cells assessed as accumulation of cells at G1 phase at 2.5 uM for 20 hrs by propidium iodide staining based flow cytometry; assay type: functional
OVCAR-8 [15] = assay: Effect on gamma-H2AX phosphorylation in nucleus of human OVCAR-8 cells at 2.5 uM for 20 hrs by immunofluorescent staining; assay type: functional, cell-based; method in brief: as §3
OVCAR-5 [16] = assay: Cytotoxicity against human OVCAR-5 cells assessed as reduction in cell viability at 10 nM in presence of siCBX5 after 3 days by XTT assay; assay type: functional, cell-based; conditions: time 3.0 day
Method in brief: (§4)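 Cells were transfected with siRNA (final 20nM, DharmaFECT1) and seeded in 3 replicates 24hr later. Drug was added 24hr after seeding. Viability was read by XTT and normalized to siNeg-transfected cells.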

OVCAR-8 [17] = assay: Induction of abnormal nuclear morphology in human OVCAR-8 cells at 10 nM by immunostaining; assay type: functional, cell-based
Method in brief: (§5)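 Ovcar8 cells were transfected with 20nM siRNA; for co-transfection, 10nM of each. At 24hr they were plated on coverslips, and 8hr later LY2606368 10nM was added for 24hr. Cells were fixed (4% paraformaldehyde), permeabilized (0.25% Triton X-100), blocked (10% goat serum) and stained for H3K4me3, γ-H2AX and DAPI. Sphericity is the ratio of two perpendicular nuclear diameters, over multiple fields of 10-40 cells.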

OVCAR-8 [18] = assay: Cytotoxicity against human OVCAR-8 cells assessed as reduction in cell viability at 10 nM in presence of siCBX5 after 3 days by XTT assay; assay type: functional, cell-based; conditions: time 3.0 day; method in brief: as §4
SK-OV-3 [19] = assay: Cytotoxicity against human SK-OV-3 cells assessed as reduction in cell viability at 10 nM in presence of siCBX5 after 3 days by XTT assay; assay type: functional, cell-based; conditions: time 3.0 day; method in brief: as §4
OVCAR-3 [20] = assay: Cytotoxicity against human OVCAR-3 cells assessed as reduction in cell viability at 10 nM in presence of siCBX5 after 3 days by XTT assay; assay type: functional, cell-based; conditions: time 3.0 day; method in brief: as §4
OVCAR-8 [21] = assay: Induction of abnormal nuclear morphology in human OVCAR-8 cells assessed as loss of nuclear roundness at 10 nM in presence of siCBX5 by immunostaining; assay type: functional, cell-based; method in brief: as §5

For Cc1sc2c(c1C)C(c1ccc(Cl)cc1)=N[C@@H](CC(=O)OC(C)(C)C)c1nnc(C)n1-2, the Activity (IGROV-1) was “inactive”, the IC50 (SK-OV-3 [1]) was 100 nM and the IC50 (OVCAR-5 [2]) was 100 nM. The inhibition [3] was “Active”, the IC50 (OVCAR-3 [4]) was 100 nM and the IC50 (A2780 [5]) was 100 nM. The Activity (SK-OV-3 [6]) was “inactive”, the Activity (A2780 [7]) was “inactive” and the Activity (OVCAR-8 [8]) was “inactive”. The IC50 (OVCAR-8 [9]) was 100 nM, the Activity (OVCAR-5 [10]) was “inactive” and the Activity (OVCAR-3 [11]) was “inactive”. For the same compound, the Activity (OVCAR-8 [12]) was “inactive”, the inhibition [13] was “Active” and the Activity (OVCAR-8 [14]) was “Active”. For the same compound, the Activity (OVCAR-8 [15]) was “inactive”.

COc1cccc(OCCCN)c1-c1cc(Nc2cnc(C#N)cn2)n[nH]1 [PREXASERTIB] was tested, and the Activity (OVCAR-5 [16]) was “inactive”, the IC50 (SK-OV-3 [1]) was 10 nM and the IC25 (SK-OV-3 [1]; time 3 day) was 4 nM. The Activity (OVCAR-8 [17]) was “Active”, the IC50 (OVCAR-5 [2]) was 3 nM and the IC25 (OVCAR-5 [2]; time 3 day) was 1.5 nM. The Activity (OVCAR-8 [18]) was “inactive”, the Activity (SK-OV-3 [19]) was “inactive” and the Activity (OVCAR-3 [20]) was “inactive”. It also gave an IC50 (OVCAR-3 [4]) of 12 nM, an IC25 (OVCAR-3 [4]; time 3 day) of 6 nM and an IC50 (A2780 [5]) of 40 nM. For the same compound, the IC25 (A2780 [5]; time 3 day) was 10 nM, the Activity (OVCAR-8 [21]) was “inactive” and the IC50 (OVCAR-8 [9]) was 10 nM. It also gave an IC25 (OVCAR-8 [9]; time 3 day) of 5 nM.
